Screening data as filed in PubChem.
An excerpt weighted towards active compounds, which were near 2.1% of everything screened.
bCat nuc transl: alters nuclear translocation of beta-catenin in HeLa cells; actives 0.3% (n = 190,000); immunofluorescence imaging; nuclear translocation activity, % at 5 µM;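 active = nuclear translocation activity above 50% at 5 µM, with a well cell count of 50 or more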;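 also: per-cell ratio of nuclear to cytoplasmic median beta-catenin stain intensity; plate controls were DMSO negative control for no effect and GSK-3 inhibitor IX positive control for full effect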
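Assay system: human HeLa cells, native beta-catenin; doses: 5 µM primary, 0.02–20 µM confirmation; incubation: compound treatment 24 h, 37°C, 5% CO2; technique: fluorescence imaging of beta-catenin antibody stain plus DAPI; measure: % activation, nuclear-to-cytoplasmic median beta-catenin signal ratio per cell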
BaF3 parental: reduces parental Ba/F3 cell viability, JAK2V617F counter-screen; CellTiter-Glo ATP luminescence; inhibition, % at 5.6 µM; actives 1.1% (n = 220,000);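 active = inhibition above a per-campaign cutoff, the mean inhibition of all tested compounds plus 3 SD, cut at about 27% in these data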;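 also: 0% = DMSO wells and 100% = JAK Inhibitor I control wells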
MT stabilizer: microtubule stabilization, imaging screen. HeLa tubulin immunostaining HCS, 24 h; share of cells brighter than vehicle mean+2SD. % tubulin-high responders, % at 10 µM. actives 0.83% (n = 200,000). AID 2205;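 active = plate Z-score above 3 for both tubulin-high and condensed-nucleus cell shares, with cell loss under 80%, at 10 µM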;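 also: anti alpha tubulin signal scored within the nucleus-defined area of each cell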
Ba/F3 V617F tox: loss of viability in JAK2V617F-driven Ba/F3 cells. inhibition, % at 5.6 µM. Ba/F3 EpoR-JAK2V617F viability, ATP luminescence. actives 1.1% (n = 220,000);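 active = inhibition above the campaign mean plus 3 SD over all tested compounds, cut at about 24% in these data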;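 also: cytokine-independent growth of Ba/F3 cells driven by EpoR plus mutant JAK2; 0% = DMSO-treated cells and 100% = JAK inhibitor I control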
IEC-6 tox: counter-screen for KLF5 inhibitors: cytotoxicity in IEC-6 cells | IEC-6 cytotoxicity, luminescence viability | inhibition, % at 5 µM | actives 0.78% (n = 290,000) | AID 1825; in the data active = inhibition above about 22%;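 also: 0% = plate median of test compound wells and 100% = cytotoxic reference compound wells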
KLF5 inhibitor: kruppel-like factor 5 inhibition | DLD-1 KLF5 promoter-luciferase reporter, luminescence | actives 0.23% (n = 290,000) | inhibition, % at 5 µM;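 active = inhibition above a per-plate limit of that plate's mean compound inhibition plus 3 SD, cut at about 60% in these data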;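 also: 0% = DMSO wells and 100% = LY294002 at 200 µM; higher means less KLF5 promoter-driven luciferase light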
BaF3 tox 2: parental Ba/F3 viability inhibition for JAK2V617F counter-screen | shares compounds with Ba/F3 V617F tox | CellTiter-Glo luminescence; cells kept alive by added IL-3 | inhibition, % at 5.6 µM | actives 31% (n = 580) | AID 1520;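 active = cell growth inhibition above the hit limit set in the earlier mutant JAK2 cell screen, cut at about 27% in these data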;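 also: plate controls were DMSO-treated cells for no effect and JAK Inhibitor I control wells for full effect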
JAK2V617F confrm: Ba/F3 EpoR-JAK2V617F viability loss, confirmation. shares compounds with Ba/F3 V617F tox. CellTiter-Glo luminescence. inhibition, % at 5.6 µM. actives 66% (n = 580). AID 1521;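 active = mean inhibition above the hit cutoff derived in the earlier primary screen, cut at about 25% in these data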;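 also: 0% = DMSO-treated cells and 100% = JAK inhibitor I control wells; higher means lower luminescence from reduced cell ATP and viability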
Numbers without * were called inactive.

How did CCOc1ccc(C(=O)C(CN2CCOCC2)c2ccccc2)cc1 (centres undefined) do in these assays?
bCat nuc transl: 3; BaF3 parental: 8; MT stabilizer: 10; Ba/F3 V617F tox: 59*; IEC-6 tox: 3; KLF5 inhibitor: -11; BaF3 tox 2: 19; JAK2V617F confrm: 98*

How did Cc1cccc(/C=C/C(=O)c2ccc(NC3=NCCCS3)cc2)c1 do in these assays?
bCat nuc transl: 11; BaF3 parental: 5; MT stabilizer: 11; Ba/F3 V617F tox: -1; IEC-6 tox: -2; KLF5 inhibitor: 4

How did Cc1ccccc1Oc1cc(-n2ncc(Cl)c(Cl)c2=O)ncn1 do in these assays?
bCat nuc transl: -1; BaF3 parental: 9; MT stabilizer: 4; Ba/F3 V617F tox: 34*; IEC-6 tox: -5; KLF5 inhibitor: -20; BaF3 tox 2: 100*; JAK2V617F confrm: 100*

What do the screens show for `Cc1ccccc1CCNC(=O)C1CC(O)CN1C(=O)Nc1ccccc1` (centres undefined)?
IEC-6 tox: -1; KLF5 inhibitor: -27

How did CC(=O)c1nn(-c2cccc(Br)c2)cc1C(=O)c1ccccc1 do in these assays?
bCat nuc transl: -5; BaF3 parental: 14; MT stabilizer: 3; Ba/F3 V617F tox: 56*; IEC-6 tox: -1; KLF5 inhibitor: -17; BaF3 tox 2: 0; JAK2V617F confrm: -1

What do the screens show for `Nc1cccc(C2=Nc3cccc4cccc(c34)N2)c1`?
bCat nuc transl: 1; BaF3 parental: 7; MT stabilizer: 5; Ba/F3 V617F tox: 53*; IEC-6 tox: -6; KLF5 inhibitor: -2; BaF3 tox 2: -7; JAK2V617F confrm: -10

How did O=C(NCC1CCCO1)c1cccc(N2C(=O)C3C4C=CC(C4)C3C2=O)c1 (centres undefined) do in these assays?
bCat nuc transl: 0; BaF3 parental: 1; MT stabilizer: 3; Ba/F3 V617F tox: 96*; IEC-6 tox: -6; KLF5 inhibitor: -12; BaF3 tox 2: -6; JAK2V617F confrm: -5

What do the screens show for `FC(F)(F)c1n[nH]c(=S)n1/N=C/c1ccco1`?
bCat nuc transl: -3; BaF3 parental: 0; MT stabilizer: 2; Ba/F3 V617F tox: 35*; IEC-6 tox: -4; KLF5 inhibitor: 6; BaF3 tox 2: -8; JAK2V617F confrm: -10

Results for COC1=NS(=O)(=O)c2ccccc21 ?
bCat nuc transl: -1; BaF3 parental: 7; MT stabilizer: 5; Ba/F3 V617F tox: 2; IEC-6 tox: 7; KLF5 inhibitor: 1

Results for CN1CCN(Cc2cc(COCc3ccccc3)c3cccnc3c2O)CC1 ?
bCat nuc transl: 6; BaF3 parental: 16; MT stabilizer: 4; Ba/F3 V617F tox: 38*; IEC-6 tox: 5; KLF5 inhibitor: 20; BaF3 tox 2: 5; JAK2V617F confrm: 29*

How did COc1c(Cl)cc(C(=O)NN)cc1Cl do in these assays?
bCat nuc transl: 0; BaF3 parental: 21; MT stabilizer: 6; Ba/F3 V617F tox: 42*; IEC-6 tox: 52*; KLF5 inhibitor: 15; BaF3 tox 2: -6; JAK2V617F confrm: -2

What do the screens show for `O=C(CN(Cc1ccccc1)S(=O)(=O)c1ccccc1)N/N=C/c1ccc2c(c1)OCO2`?
bCat nuc transl: -2; BaF3 parental: 4; MT stabilizer: 4; Ba/F3 V617F tox: 2; IEC-6 tox: 1; KLF5 inhibitor: -7

How did CC1(C)CC(=O)C(C=NCCN2CCN(C(=S)Nc3ccc(F)cc3)CC2)=C(O)C1 do in these assays?
bCat nuc transl: -1; BaF3 parental: 5; MT stabilizer: 4; Ba/F3 V617F tox: 37*; IEC-6 tox: 6; KLF5 inhibitor: -3; BaF3 tox 2: 23; JAK2V617F confrm: 40*

Results for CC1=CC(C)(C)Nc2ccc(OC(=O)c3ccco3)cc21 ?
bCat nuc transl: -5; BaF3 parental: 0; MT stabilizer: 9; Ba/F3 V617F tox: 43*; IEC-6 tox: -4; KLF5 inhibitor: -12; BaF3 tox 2: 37*; JAK2V617F confrm: 83*

How did Cc1nc([N+](=O)[O-])c(Br)n1CC(=O)c1ccc2ccccc2c1 do in these assays?
BaF3 parental: 6; MT stabilizer: 3; Ba/F3 V617F tox: 44*; IEC-6 tox: 3; KLF5 inhibitor: -3; BaF3 tox 2: -3; JAK2V617F confrm: 77*

How did Cc1ccc(S(=O)(=O)NCc2ccccn2)c(C)c1C do in these assays?
IEC-6 tox: 1; KLF5 inhibitor: -3

How did COc1cccc(C2(O)CCN(C(=O)c3cccs3)CC2)c1 do in these assays?
bCat nuc transl: -4; BaF3 parental: 0; MT stabilizer: 2; Ba/F3 V617F tox: 55*; IEC-6 tox: -4; KLF5 inhibitor: -26; BaF3 tox 2: -1; JAK2V617F confrm: -2

What do the screens show for `NC(N)=Nc1cc2ccccc2c2ccccc12`?
bCat nuc transl: 2; BaF3 parental: 9; Ba/F3 V617F tox: 28*; IEC-6 tox: 9; KLF5 inhibitor: -13; BaF3 tox 2: 3; JAK2V617F confrm: 33*

Results for COc1ccc2cc(OCC(=O)NNC(=O)Nc3ccc(C(C)=O)cc3)ccc2c1 ?
IEC-6 tox: 0; KLF5 inhibitor: -56

What do the screens show for `CC(=O)Nc1ccc(S(=O)(=O)Nc2cccc(C(=O)Nc3ccccc3C(=O)O)c2)cc1`?
IEC-6 tox: 7; KLF5 inhibitor: 4

Results for Cc1ccc2nc(NC(=O)CCCC(=O)O)sc2c1 ?
bCat nuc transl: -3; BaF3 parental: 2; MT stabilizer: 3; Ba/F3 V617F tox: 2; IEC-6 tox: -3; KLF5 inhibitor: 9

Results for O=c1cc(NCCc2ccccc2)c2ccccc2o1 ?
bCat nuc transl: -1; BaF3 parental: 5; MT stabilizer: 1; Ba/F3 V617F tox: -2; IEC-6 tox: -2; KLF5 inhibitor: -111

How did COc1cc(CNCCc2ccc(S(N)(=O)=O)cc2)ccc1OCc1ccc(Cl)cc1 do in these assays?
bCat nuc transl: 4; BaF3 parental: 12; MT stabilizer: 4; Ba/F3 V617F tox: 1; IEC-6 tox: -2; KLF5 inhibitor: -8

How did C=CCNC(=O)CN1CCC(NC(=O)c2ccco2)CC1 do in these assays?
bCat nuc transl: -1; BaF3 parental: 1; MT stabilizer: 6; Ba/F3 V617F tox: -1; IEC-6 tox: -1; KLF5 inhibitor: -7

What do the screens show for `CCC(CC)c1nnc(NC(=O)CN2C(=O)NC3(CCCC3)C2=O)s1`?
IEC-6 tox: 2; KLF5 inhibitor: -14
